Results taken from ChEMBL document CHEMBL1629536, “Incorporation of piperazino functionality into 1,3-disubstituted urea as the tertiary pharmacophore affording potent inhibitors of soluble epoxide hydrolase with improved pharmacokinetic properties” (J Med Chem, 2010).
In brackets after ≈: the same amount, converted by molar mass.

Experiments:
[1] = target: T1, Bifunctional epoxide hydrolase 2 (Homo sapiens, UniProt P34913); assay: Inhibition of human recombinant soluble epoxide hydrolase expressed in baculovirus expression system by fluorimetric assay
T1 sequence (P34913 whole entry): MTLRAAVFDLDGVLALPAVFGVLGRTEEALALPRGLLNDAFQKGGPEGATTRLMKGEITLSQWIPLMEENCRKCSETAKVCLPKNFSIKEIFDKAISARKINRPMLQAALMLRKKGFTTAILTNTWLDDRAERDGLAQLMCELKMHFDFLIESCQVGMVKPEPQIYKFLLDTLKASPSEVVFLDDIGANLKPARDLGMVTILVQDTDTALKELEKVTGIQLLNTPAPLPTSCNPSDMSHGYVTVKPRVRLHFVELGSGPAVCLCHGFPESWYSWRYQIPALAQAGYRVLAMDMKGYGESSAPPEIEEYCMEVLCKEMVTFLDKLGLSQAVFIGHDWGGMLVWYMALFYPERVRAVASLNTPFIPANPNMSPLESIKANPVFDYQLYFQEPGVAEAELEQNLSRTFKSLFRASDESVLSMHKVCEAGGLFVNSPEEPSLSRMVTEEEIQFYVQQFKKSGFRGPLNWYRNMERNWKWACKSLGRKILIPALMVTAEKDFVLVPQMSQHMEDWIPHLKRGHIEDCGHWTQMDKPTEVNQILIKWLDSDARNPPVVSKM

[2] = Solubility in sodium phosphate buffer at 0.1 M pH 7.4 at 25 degC; type: physicochemical
[3] = Tmax in mouse at 5 mg/kg, po; type: ADME, organism-based; design: dose 5 mg/kg, route oral; settings: in vivo
[4] = (§1) Half life in mouse at 5 mg/kg, po; type: ADME, organism-based; design: dose 5 mg/kg, route oral; settings: in vivo
How it was run: (§2)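 Mice dosed by oral gavage at 5 mg/kg in oleic oil triglyceride containing 3% EtOH. Tail-vein blood was sampled before dosing and at 30, 60, 90, 120, 240, 450, 600 and 1440 min, then centrifuged at 3000 rpm, 4°C, 10 min. Plasma was analysed by LC/MS/MS. AUC and t1/2 came from noncompartmental fitting of the concentration-time data.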

[5] = Cmax in mouse at 5 mg/kg, po; type: ADME, organism-based; design: dose 5 mg/kg, route oral; settings: in vivo
[6] = AUC in mouse at 5 mg/kg, po; type: ADME, organism-based; design: dose 5 mg/kg, route oral; settings: plasma; how it was run: as §2
Mus musculus = assay: as §1; type: ADME, organism-based; design: dose 5 mg/kg, route oral; settings: in vivo; how it was run: as §2

Compound | IC50 [1] [nM] | further results
CN1CCN(CCCOc2ccccc2NC(=O)NC23CC4CC(CC(C4)C2)C3)CC1 | 2880 | 
CC(=O)N1CCN(CCCOc2ccccc2NC(=O)NC23CC4CC(CC(C4)C2)C3)CC1 | 994 | solubility [2]: 1.78 mg/mL (≈ 3920 µM)
O=C(Nc1cccc(OCCCN2CCNCC2)c1)NC12CC3CC(CC(C3)C1)C2 | 27.2 | solubility [2]: 0.81 mg/mL (≈ 1960 µM)
CN1CCN(CCCOc2ccc(NC(=O)NC34CC5CC(CC(C5)C3)C4)cc2)CC1 | 17.9 | 
CC(=O)N1CCN(CCCOc2ccc(NC(=O)NC34CC5CC(CC(C5)C3)C4)cc2)CC1 | 3.3 | solubility [2]: 0.32 mg/mL (≈ 704 µM); Tmax [3]: 30 min; half-life [4]: 360 min; Cmax [5]: 112 nM; AUC [6]: 0.58 µM·h
O=C(Nc1ccccc1OCCCCN1CCNCC1)NC12CC3CC(CC(C3)C1)C2 | 72800 | 
O=C(Nc1cccc(OCCCCN2CCNCC2)c1)NC12CC3CC(CC(C3)C1)C2 | 14.8 | 
CC(=O)N1CCN(CCCCOc2cccc(NC(=O)NC34CC5CC(CC(C5)C3)C4)c2)CC1 | 2.7 | solubility [2]: 1.82 mg/mL (≈ 3880 µM)
O=C(Nc1ccc(OCCCCN2CCNCC2)cc1)NC12CC3CC(CC(C3)C1)C2 | 126 | 
CC(C)(C)OC(=O)N1CCN(C(=O)CCCOc2cccc(NC(=O)NC34CC5CC(CC(C5)C3)C4)c2)CC1 | 21.5 | 
O=C(Nc1cccc(OCCCCCN2CCNCC2)c1)NC12CC3CC(CC(C3)C1)C2 | 13.8 | 
CC(C)(C)OC(=O)N1CCN(CCOc2cccc(NC(=O)NC34CC5CC(CC(C5)C3)C4)c2)CC1 | 2.8 | 
CC(C)(C)OC(=O)N1CCN(CCCCCOc2cccc(NC(=O)NC34CC5CC(CC(C5)C3)C4)c2)CC1 | 11.7 | 
O=C(Nc1cccc(OCCCCN2CCN(C(=O)C(F)(F)F)CC2)c1)NC12CC3CC(CC(C3)C1)C2 | 1.8 | 
CS(=O)(=O)N1CCN(CCCCOc2cccc(NC(=O)NC34CC5CC(CC(C5)C3)C4)c2)CC1 | 1 | solubility [2]: 2.97 mg/mL (≈ 5880 µM); Tmax [3]: 30 min; half-life [4]: 210 min; Cmax [5]: 160 nM; AUC [6]: 0.333 µM·h
O=C(Nc1cccc(OCCCCN2CCN(C(=O)c3ccc(C(F)(F)F)cc3)CC2)c1)NC12CC3CC(CC(C3)C1)C2 | 13.6 | 
CC(C)(C)OC(=O)N1CCN(CCCOc2ccc(NC(=O)NC34CC5CC(CC(C5)C3)C4)cc2)CC1 | 14.6 | 
O=C(O)CCCCCCCCCCCNC(=O)NC12CC3CC(CC(C3)C1)C2 |  | solubility [2]: < 0.125 mg/mL; t1/2 (Mus musculus): 2.1 h; AUC [6]: 0.05 µM·h

Second part, led by results:

IC50 [1] [nM] | Compound | further results
3150 | CC(=O)N1CCN(CCCCOc2ccccc2NC(=O)NC23CC4CC(CC(C4)C2)C3)CC1 | 
23.1 | CN1CCN(CCCOc2cccc(NC(=O)NC34CC5CC(CC(C5)C3)C4)c2)CC1 | solubility [2]: 2.21 mg/mL (≈ 5180 µM)
97500 | O=C(Nc1ccccc1OCCCN1CCNCC1)NC12CC3CC(CC(C3)C1)C2 | 
3.6 | CC(=O)N1CCN(CCCOc2cccc(NC(=O)NC34CC5CC(CC(C5)C3)C4)c2)CC1 | solubility [2]: 0.34 mg/mL (≈ 748 µM); Tmax [3]: 30 min; half-life [4]: 480 min; Cmax [5]: 32 nM; AUC [6]: 0.185 µM·h
156 | O=C(Nc1ccc(OCCCN2CCNCC2)cc1)NC12CC3CC(CC(C3)C1)C2 | 
5290 | CN1CCN(CCCCOc2ccccc2NC(=O)NC23CC4CC(CC(C4)C2)C3)CC1 | 
13.3 | CN1CCN(CCCCOc2cccc(NC(=O)NC34CC5CC(CC(C5)C3)C4)c2)CC1 | 
44.8 | CN1CCN(CCCCOc2ccc(NC(=O)NC34CC5CC(CC(C5)C3)C4)cc2)CC1 | 
7 | CC(=O)N1CCN(CCCCOc2ccc(NC(=O)NC34CC5CC(CC(C5)C3)C4)cc2)CC1 | solubility [2]: 0.7 mg/mL (≈ 1490 µM); Tmax [3]: 30 min; half-life [4]: 840 min; Cmax [5]: 84 nM; AUC [6]: 0.67 µM·h
91.4 | O=C(Nc1cccc(OCCCC(=O)N2CCNCC2)c1)NC12CC3CC(CC(C3)C1)C2 | 
7.1 | CC(C)(C)OC(=O)N1CCN(CCCCOc2cccc(NC(=O)NC34CC5CC(CC(C5)C3)C4)c2)CC1 | solubility [2]: 2.78 mg/mL (≈ 5280 µM); Tmax [3]: 540 min; half-life [4]: 3540 min; Cmax [5]: 6 nM; AUC [6]: 0.085 µM·h
5.4 | CC(=O)N1CCN(C(=O)CCCOc2cccc(NC(=O)NC34CC5CC(CC(C5)C3)C4)c2)CC1 | 
67.1 | O=C(Nc1cccc(OCCN2CCNCC2)c1)NC12CC3CC(CC(C3)C1)C2 | 
7.8 | CN1CCN(CCOc2cccc(NC(=O)NC34CC5CC(CC(C5)C3)C4)c2)CC1 | 
11.5 | CN1CCN(CCCCCOc2cccc(NC(=O)NC34CC5CC(CC(C5)C3)C4)c2)CC1 | 
2.8 | CC(=O)N1CCN(CCCCCOc2cccc(NC(=O)NC34CC5CC(CC(C5)C3)C4)c2)CC1 | 
6 | CC(=O)N1CCN(CCOc2cccc(NC(=O)NC34CC5CC(CC(C5)C3)C4)c2)CC1 | solubility [2]: 0.52 mg/mL (≈ 1180 µM)
2.9 | CC(C)(C)OC(=O)N1CCN(CCCOc2cccc(NC(=O)NC34CC5CC(CC(C5)C3)C4)c2)CC1 | solubility [2]: 0.54 mg/mL (≈ 1050 µM); Tmax [3]: 30 min; half-life [4]: 1380 min; Cmax [5]: 6 nM; AUC [6]: 0.1 µM·h
1.4 | O=C(Nc1cccc(OCCCCN2CCN(C(=O)CCl)CC2)c1)NC12CC3CC(CC(C3)C1)C2 | 
9.6 | COc1cc(C(=O)N2CCN(CCCCOc3cccc(NC(=O)NC45CC6CC(CC(C6)C4)C5)c3)CC2)cc(OC)c1OC | 
3.3 | Cc1ccc(S(=O)(=O)N2CCN(CCCCOc3cccc(NC(=O)NC45CC6CC(CC(C6)C4)C5)c3)CC2)cc1 | 
39.4 | CC(C)(C)OC(=O)N1CCN(CCCOc2ccccc2NC(=O)NC23CC4CC(CC(C4)C2)C3)CC1 | 
16.5 | CC(C)(C)OC(=O)N1CCN(CCCCOc2ccccc2NC(=O)NC23CC4CC(CC(C4)C2)C3)CC1 | 
20.1 | CC(C)(C)OC(=O)N1CCN(CCCCOc2ccc(NC(=O)NC34CC5CC(CC(C5)C3)C4)cc2)CC1 | 
